# Test results reported in PubChem BioAssay.
# Unmarked numbers belong to inactive results. Records with an inconclusive call do not appear. Calls of active or inactive are those of the source.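 How the source made its calls, unless noted: active means viability increase at or above a cutoff of the median across tested compounds plus 3 SD (cut at about 8.5% in these data, passing the limit was not always enough); inconclusive means some gains above the cutoff, reason not given; inactive means the rest.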
# Assays:
# [1] = S. cerevisiae growth inhibition in permissive medium (OD615), pilot counter-assay for S. cerevisiae lifespan shortening project, permissive growth control (AID 705;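 active means growth inhibition above 25% in both replicates, a cutoff set 3 SD above the mean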); conditions: OD615, 24 h, at 10 µM, hits give high values
# How it was run: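 System: S. cerevisiae with engineered DeaD lifespan system. Medium: SC raffinose/galactose permissive medium. Doses: single compound dose of 10 µM, 0.25% DMSO final. Schedule: 24 h exposure, 30 °C. Measured by: OD615 turbidity read. Read-out: growth inhibition.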
# [2] = S. cerevisiae growth inhibition in restrictive medium, OD615, pilot screen, restrictive growth control, yeast lifespan reduction project (AID 706;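 active means growth inhibition above a set limit, 3 SD over mean compound inhibition, in both replicates, cut at about 43% in these data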;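 further: modified DeaD lifespan yeast strain shifted to restrictive glucose medium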); conditions: OD615, 48 h, at 10 µM, hits give high values
# How it was run: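 Assay system – genetically modified Saccharomyces cerevisiae, DeaD replicative lifespan assay strain · Medium – CSMM-D glucose medium · Doses – 10 µM compound, 0.25% DMSO · Times – 4 h pre-incubation, 48 h exposure at 30 °C · Signal – optical density at 615 nm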
# [3] = doxorubicin toxicity protection in MRP-1 cells – H69AR cells, CellTiter-Glo, duplicate, MRP-1 activator project, pilot screen (AID 807); conditions: H69AR viability with doxorubicin, CellTiter-Glo luminescence; at 10 µM; hits give high values;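 further: compound pretreatment 18-22 h then 72 h combined with doxorubicin; 0% = doxorubicin alone and 100% = vehicle without doxorubicin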
# [4] = viability of HCT116 without oncogenic beta-catenin – human colon tumor cells, pilot screen (AID 823;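 active means cell viability at or below a set limit in both duplicate runs, the limit being the all-compound median minus 4 SD, cut at about 23% in these data, passing the limit was not always enough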;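 further: 0% = wells killed by 20 µM Hyamine and 100% = untreated DMSO cell wells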); conditions: HCT116 beta-catenin knockout viability, CellTiter-Glo, 60 h; at 10 µM; hits give low values
# [5] = viability of PTEN-null HCT116 cells – cell-based, HCT116 clonal line, CellTiter-Glo, pilot screen (AID 824;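 active means viability at or below 27.92% in each of two runs, the all-compound median minus 4 SD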;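 further: 0% = 20 µM Hyamine control and 100% = vehicle cell control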); conditions: HCT116 PTEN-deleted viability, 60 h, at 10 µM, hits give low values
# [6] = RAM pathway blockade in budding yeast – dse1pr::URA3 reporter, 5-FOA selection, pilot screen (AID 869;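 active means inhibition over a set limit, the all-compound mean plus 3 SD, in both replicate runs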;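 further: 0% = DMSO wells with no growth and 100% = 10 µM 1-NA-PP1 with full growth; RAM network block rescues cells from 5-FOA so hits raise OD615 growth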); conditions: S. cerevisiae dse1pr::URA3 5-FOA growth, OD615, 2 d; at 10 µM; hits give high values; strain carries analog-sensitive mutant Cbk1 kinase
# [7] = RAM signaling pathway blockade in yeast – S. cerevisiae, Pdr1DBD-CYC8 efflux-inhibited sensitized strain, primary screen (AID 1298;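 active means RAM network inhibition above 8.4% in each of two replicates, 3 SD over the compound average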;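 further: 0% = DMSO untreated cells without growth and 100% = 10 µM 1-NA-PP1 full growth; higher means more yeast growth rescued from 5-FOA killing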); conditions: S. cerevisiae cbk1-as DSE1-URA3 strain, 5-FOA growth OD615, 2 d; at 50 µM; hits give high values
Structure (SMILES),growth inhibition [1] [%],growth inhibition [2] [%],viability increase [3] [%],viability [4],viability [5],inhibition [6] [%],RAM network inhibition [7] [%]
COc1cccc(N2CCN(c3ncnc4c3cnn4-c3ccc(C)cc3C)CC2)c1,4.2,3.35,-8.59,7.71% (active),10.3% (active),1.66,8.39
COc1ccc(C2CC(=O)N3CN(c4ccccc4F)CSC3=C2C#N)cc1OC (stereo unspecified),7.21,19.4,-1.47,107%,95.5%,1.22,1.24
C=C(C)Cn1c(N2CCCC2)nc2c1c(=O)[nH]c(=O)n2C,-1.91,-5.8,-1.97,108%,96.6%,1.32,2.05
CC1(C)Nc2ccccc2N(CCC(=O)N2CCOCC2)C1=O,-13.2,0.485,-0.6,92.9%,96.4%,0.905,2.81
N#CCc1ccc(NS(=O)(=O)c2ccc(N3CCCC3=O)cc2)cc1,-10.7,-7.71,-0.69,89.8%,88%,2.58,0.32
CC(C)NS(=O)(=O)c1ccc(CCC(=O)NCc2ccco2)cc1,-15.3,-22.4,-3.3,93.1%,97%,1.55,-0.53
O=c1oc2c3c4c(cc2c2c1CCC2)OCCN4CCC3,-8.18,-0.795,-7.31,58.3%,67.3%,0.055,5.48
Cn1c(NC(=O)C2CCCO2)cc(=O)n(C)c1=O (stereo unspecified),0.76,1.36,-0.7,103%,99.8%,0.565,-0.47
CCOC(=O)C1=C(SCC(=O)Nc2ccccc2)NC(=O)C(C#N)C12CCCCC2 (stereo unspecified),-8.66,-7.72,-2.95,85.1%,91.5%,1.71,2.44
COc1ccc(C(=O)NCC(c2cccnc2)N2CCN(c3ccccc3)CC2)cc1OC (stereo unspecified),-5.73,0.095,-2.1,97.6%,93.1%,1.5,2.74
CCCCC(CC)C(=O)NCCc1ccc(S(N)(=O)=O)cc1 (stereo unspecified),-2.48,-4.13,-0.52,93.2%,97.9%,1,-0.82
CCN(CC)c1ccc(NC(=O)CSc2nc(C)cc(=O)[nH]2)cc1,-5.01,1.71,-0.69,95.7%,95.4%,0.125,5.74
COc1ccc2nc(SCc3nc(N)nc(Nc4ccccc4)n3)[nH]c2c1,-8.8,15.4,0.65,67.7%,80.3%,0.72,6.33
Cn1c(=O)[nH]c(=O)c2c1nc(CN1CCN(c3cccc(Cl)c3)CC1)n2Cc1ccccc1Cl,-9.22,-6.86,-6.82,41.1%,32.9%,1.39,4.08
N#CCCN1CCN(S(=O)(=O)c2ccc(S(=O)(=O)N3CCOCC3)cc2)CC1,-6.47,4.95,0.97,95.2%,98.8%,-0.88,-2.16
CSCCC(/C(O)=C(\C#N)c1nc2ccccc2[nH]1)N1C(=O)c2ccccc2C1=O (stereo unspecified),-14.1,-11.8,0,89.8%,90.8%,2.82,7.67
CC1c2[nH]c3ccccc3c2CCN1S(C)(=O)=O (stereo unspecified),2.66,14.2,-0.49,98.4%,90.8%,0.31,0.57
CCSc1nnc(Cn2c(=O)sc3ccccc32)n1-c1ccc(OC)cc1,-4.46,30.7,-1.8,92.1%,86.5%,-0.94,9.11
